ChEMBL document CHEMBL1123083, “Synthesis and antiherpetic activity of (S)-, (R)-, and (+/-)-9-[(2,3-dihydroxy-1-propoxy)methyl]guanine, linear isomers of 2'-nor-2'-deoxyguanosine” (J Med Chem, 1985)
Converted amounts (≈) assume the structure as drawn. The source made the active and inactive calls. The calls are words filed in the database; no cut-off is given here.

Experiments:
Human betaherpesvirus 5 = test: In vitro anti viral activity tested against HCMV(AD169) virus on MRC-5 cell monolayers; NA=Not active at 25 ug/mL; format: functional, organism-based; settings: MRC5
In short: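 MRC-5 monolayers were infected with HCMV AD169 for 1 h at 37 °C. Compound diluted in maintenance medium was then added and incubation continued for 7 days at 37 °C. Monolayers were stained and plaques counted. ED50 is the concentration reducing plaque number by 50%.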

Human alphaherpesvirus 1 [1] = test: Efficacy was evaluated against Oraficial HSV-1 infection in mice with lesions administered topically at a dose 0.02 mg/kg per day.; format: ADME, organism-based; settings: mouse, in vivo
In short: (§1)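 Mice were infected orofacially with HSV-1 strain S. Each treatment was 10 μL of compound at the stated percent concentration in a hydroalcoholic vehicle. Application began 3 h after infection and was repeated at 3-h intervals: three treatments on day 1 and four on each of the next 2 days. Lesion incidence and average lesion score were read on day 7 (95% CI). Significance was judged against placebo (p < 0.05).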

Human alphaherpesvirus 1 [2] = test: Efficacy was evaluated against Oraficial HSV-1 infection in mice with lesions administered topically at a dose 0.06 mg/kg per day; Tested mice 10; format: ADME, organism-based; settings: mouse, in vivo; in short: as §1
Human alphaherpesvirus 1 [3] = test: Efficacy was evaluated against Oraficial HSV-1 infection in mice with lesions administered topically at a dose 0.25 mg/kg per day.; format: ADME, organism-based; settings: mouse, in vivo; in short: as §1
Human alphaherpesvirus 1 [4] = test: Efficacy was evaluated against Oraficial HSV-1 infection in mice with lesions administered orally at a dose 12.5 mg/kg per day; Tested mice 10; format: organism-based; parameters: route oral; settings: mouse, in vivo, po
In short: (§2)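 HSV-1 strain S inoculated in the orofacial area of mice as previously described. Half-daily doses given by gavage 8 h apart, starting 3 h after infection, for 7 days. On day 7 after infection, mice with lesions per group and average lesion score were recorded (95% confidence interval). Significance was judged against placebo-treated infected mice (p < 0.05).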

Human alphaherpesvirus 1 [5] = test: Efficacy was evaluated against Oraficial HSV-1 infection in mice with lesions administered topically at a dose 0.02 mg/kg per day; Tested mice 10; format: ADME, organism-based; settings: mouse, in vivo; in short: as §1
Human alphaherpesvirus 1 [6] = test: Efficacy was evaluated against Oraficial HSV-1 infection in mice with lesions administered orally at dose 0.8 mg/kg per day; Tested mice 10; format: ADME, organism-based; parameters: route oral; settings: mouse, in vivo, po; in short: as §2
Human alphaherpesvirus 1 [7] = test: Efficacy was evaluated against Systemic HSV-1 infection in mice at a daily dose of 0.8 mg/kg administered subcutaneously; Tested mice 10; format: organism-based; parameters: dose 0.8 mg/kg, route subcutaneous; settings: mouse, in vivo, sc
In short: (§3)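 ICR/Ha mice (10–20 g, mixed sex) were infected intraperitoneally with 50–100 LD50 of HSV-1 Schooler. Subcutaneous dosing of 0.1 mL twice daily for 4 days started immediately after infection. Groups were of about 10 mice. Survival was recorded daily for 15 days and reported as survivors/total and mean survival time (95% CI). Transformed survival times were compared with placebo-treated infected mice (p < 0.05).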

Human alphaherpesvirus 1 [8] = test: Efficacy was evaluated against Systemic HSV-1 infection in mice at a daily dose of 12.5 mg/kg administered orally.; format: ADME, organism-based; parameters: dose 12.5 mg/kg; settings: mouse, in vivo, po
In short: (§4)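 Mixed-sex ICR/Ha mice (10–20 g) were infected intraperitoneally with 50–100 LD50 of HSV-1 Schooler. Oral dosing of 0.1 mL twice daily for 7 days began immediately after infection. Groups were of about 10 mice. Deaths were recorded daily for 15 days, giving survivors/total and mean survival time with 95% CI. Significance was judged against placebo-treated infected mice using transformed survival times.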

Human alphaherpesvirus 1 [9] = test: Efficacy was evaluated against Oraficial HSV-1 infection in mice with lesions administered topically at a dose 1 mg/kg per day; Tested mice 10; format: ADME, organism-based; settings: mouse, in vivo; in short: as §1
Human alphaherpesvirus 1 [10] = test: Efficacy was evaluated against Systemic HSV-1 infection in mice at a daily dose of 12.5 mg/kg administered orally; Tested mice 9; format: organism-based; parameters: dose 12.5 mg/kg; settings: mouse, in vivo, po; in short: as §4
Human alphaherpesvirus 1 [11] = test: Efficacy was evaluated against Systemic HSV-1 infection in mice at a daily dose of 0.8 mg/kg administered subcutaneously.; format: ADME, organism-based; parameters: dose 0.8 mg/kg, route subcutaneous; settings: mouse, in vivo, sc; in short: as §3
Human alphaherpesvirus 1 [12] = test: Efficacy was evaluated against Oraficial HSV-1 infection in mice with lesions administered topically at a dose 1 mg/kg per day.; format: ADME, organism-based; settings: mouse, in vivo; in short: as §1
Human alphaherpesvirus 1 [13] = test: Efficacy was evaluated against Systemic HSV-1 infection in mice at a daily dose of 3.1 mg/kg administered orally.; format: ADME, organism-based; parameters: dose 3.1 mg/kg; settings: mouse, in vivo, po; in short: as §4
Human alphaherpesvirus 1 [14] = test: Efficacy was evaluated against Oraficial HSV-1 infection in mice with lesions administered orally at a dose 12.5 mg/kg per day.; format: ADME, organism-based; parameters: route oral; settings: mouse, in vivo, po; in short: as §2
Human alphaherpesvirus 1 [15] = test: Efficacy was evaluated against Oraficial HSV-1 infection in mice with lesions administered orally at a dose 0.8 mg/kg per day.; format: ADME, organism-based; parameters: route oral; settings: mouse, in vivo, po; in short: as §2
Human alphaherpesvirus 1 [16] = test: Efficacy was evaluated against Systemic HSV-1 infection in mice at a daily dose of 12.5 mg/kg administered subcutaneously.; format: ADME, organism-based; parameters: dose 12.5 mg/kg, route subcutaneous; settings: mouse, in vivo, sc; in short: as §3
Human alphaherpesvirus 1 [17] = test: Efficacy was evaluated against Systemic HSV-1 infection in mice at a daily dose of 3.1 mg/kg administered subcutaneously; Tested mice 10; format: ADME, organism-based; parameters: dose 3.1 mg/kg, route subcutaneous; settings: mouse, in vivo, sc; in short: as §3
Human alphaherpesvirus 1 [18] = test: Efficacy was evaluated against Systemic HSV-1 infection in mice at a daily dose of 12.5 mg/kg administered subcutaneously; Tested mice 10; format: organism-based; parameters: dose 12.5 mg/kg, route subcutaneous; settings: mouse, in vivo, sc; in short: as §3
Human alphaherpesvirus 1 [19] = test: Efficacy was evaluated against Systemic HSV-1 infection in mice at a daily dose of 3.1 mg/kg administered subcutaneously.; format: ADME, organism-based; parameters: dose 3.1 mg/kg, route subcutaneous; settings: mouse, in vivo, sc; in short: as §3
Human alphaherpesvirus 1 [20] = test: Efficacy was evaluated against Oraficial HSV-1 infection in mice with lesions administered orally at a dose 50 mg/kg per day; Tested mice 10; format: organism-based; parameters: route oral; settings: mouse, in vivo, po; in short: as §2
[21] = tested on: DNA polymerase (Homo sapiens); test: Evaluated for DNA polymerase inhibition activity against HeLa cells.
Human alphaherpesvirus 2 = test: In vitro anti viral activity tested against HSV-2(Curtis) virus on Rabbit kidney cell cultures; 1-3; format: functional; settings: Human alphaherpesvirus 2, kidney; read-out: ED50 (the source's name)
In short: (§5)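 Confluent primary rabbit kidney monolayers were preincubated with serial drug dilutions in EMEM with 2% fetal calf serum and neomycin. They were then challenged with about 10 TCID50 of HSV-1 Schooler or HSV-2 Curtis and incubated at 37 °C. Cytopathology was scored on day 5. ED50 is the concentration preventing cytopathology in half of the infected cultures.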

Human alphaherpesvirus 1 [22] = test: Efficacy was evaluated against Oraficial HSV-1 infection in mice with lesions administered topically at a dose 0.25 mg/kg per day; Tested mice 10; format: ADME, organism-based; settings: mouse, in vivo; in short: as §1
Human alphaherpesvirus 1 [23] = test: In vitro anti viral activity tested against HSV-1(Schooler) virus on Rabbit kidney cell cultures; 0.5-1.5; format: functional; settings: Human alphaherpesvirus 1, kidney; read-out: ED50 (the source's name); in short: as §5
Human alphaherpesvirus 1 [24] = test: Efficacy was evaluated against Oraficial HSV-1 infection in mice with lesions administered orally at a dose 50 mg/kg per day.; format: ADME, organism-based; parameters: route oral; settings: mouse, in vivo, po; in short: as §2
Human alphaherpesvirus 1 [25] = test: Evaluated for DNA polymerase inhibition activity against herpes simplex virus-1 (HSV-1); format: functional
In short: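 Step II mixture supplied the phosphorylated test material. Step I: compound with HSV-1 thymidine kinase, 4 h, 37 °C. Step II: then HSV-1-infected HeLa crude extract plus GMP kinase, overnight, 30 °C. A 20 μL sample went to a 1 h, 37 °C DNA polymerase assay at pH 8 with activated salmon sperm DNA, 0.05 mM each dNTP ([³H]dTTP) and infected HeLa extract. (NH₄)₂SO₄ 0.1 M was present for the viral enzyme and omitted for the cellular polymerases. Read-out: TCA-precipitable radioactivity.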

Human alphaherpesvirus 1 [26] = test: Efficacy was evaluated against Systemic HSV-1 infection in mice at a daily dose of 50 mg/kg administered orally; Tested mice 10; format: organism-based; parameters: dose 50 mg/kg; settings: mouse, in vivo, po; in short: as §4
Human alphaherpesvirus 1 [27] = test: Efficacy was evaluated against Systemic HSV-1 infection in mice at a daily dose of 3.1 mg/kg administered orally; Tested mice 10; format: organism-based; parameters: dose 3.1 mg/kg; settings: mouse, in vivo, po; in short: as §4
Human alphaherpesvirus 1 [28] = test: Efficacy was evaluated against Oraficial HSV-1 infection in mice with lesions administered topically at a dose 0.06 mg/kg per day.; format: ADME, organism-based; settings: mouse, in vivo; in short: as §1
Human alphaherpesvirus 1 [29] = test: Efficacy was evaluated against Oraficial HSV-1 infection in mice with lesions administered orally at a dose 3.1 mg/kg per day; Tested mice 10; format: organism-based; parameters: route oral; settings: mouse, in vivo, po; in short: as §2
Human alphaherpesvirus 1 [30] = test: Efficacy was evaluated against Systemic HSV-1 infection in mice at a daily dose of 50 mg/kg administered orally.; format: ADME, organism-based; parameters: dose 50 mg/kg; settings: mouse, in vivo, po; in short: as §4

`Nc1nc(O)c2ncn(COCC(O)CO)c2n1` (single isomer, unassigned; form 2) [listing 1 of 2 here] was tested, and the ED50 (Human betaherpesvirus 5) was “inactive”.

With `Nc1nc(O)c2ncn(COCC(O)CO)c2n1` (single isomer, unassigned; form 2) [listing 2 of 2 here] the Average lesion score (Human alphaherpesvirus 1 [1]) was 2.75, the Mice with lesions (Human alphaherpesvirus 1 [2]) was 6 and the Average lesion score (Human alphaherpesvirus 1 [3]) was 1.35. The Mice with lesions (Human alphaherpesvirus 1 [4]) was 5, the Mice with lesions (Human alphaherpesvirus 1 [5]) was 9 and the Mice with lesions (Human alphaherpesvirus 1 [6]) was 9. It also gave a Survivors (Human alphaherpesvirus 1 [7]) of 0, an Average survival (Human alphaherpesvirus 1 [8]) of 8.1 days and a Mice with lesions (Human alphaherpesvirus 1 [9]) of 2. It also gave a Survivors (Human alphaherpesvirus 1 [10]) of 0, an Average survival (Human alphaherpesvirus 1 [11]) of 6.7 days and an Average lesion score (Human alphaherpesvirus 1 [12]) of 0.4. It also gave an Average survival (Human alphaherpesvirus 1 [13]) of 6.9 days, an Average lesion score (Human alphaherpesvirus 1 [14]) of 0.75 and an Average lesion score (Human alphaherpesvirus 1 [15]) of 3.45. For the same molecule, the Average survival (Human alphaherpesvirus 1 [16]) was 10.7 days, the Survivors (Human alphaherpesvirus 1 [17]) was 1 and the Survivors (Human alphaherpesvirus 1 [18]) was 4. It also gave an Average survival (Human alphaherpesvirus 1 [19]) of 7.6 days, a Mice with lesions (Human alphaherpesvirus 1 [20]) of 1 and an Inhibition [21] of 10%. For the same molecule, the EC50 (Human alphaherpesvirus 2) was 1 µg/mL (≈ 3.92 µM), the Mice with lesions (Human alphaherpesvirus 1 [22]) was 5 and the EC50 (Human alphaherpesvirus 1 [23]) was 0.5 µg/mL (≈ 1.96 µM). It also gave an Average lesion score (Human alphaherpesvirus 1 [24]) of 0.15, an Inhibition (Human alphaherpesvirus 1 [25]) of 57% and a Survivors (Human alphaherpesvirus 1 [26]) of 3. The Survivors (Human alphaherpesvirus 1 [27]) was 0, the Average lesion score (Human alphaherpesvirus 1 [28]) was 1.4 and the Mice with lesions (Human alphaherpesvirus 1 [29]) was 8. For the same molecule, the Average survival (Human alphaherpesvirus 1 [30]) was 12.9 days.
